Reference: ChEMBL document CHEMBL2331285, “Optimization of 3,5-dimethylisoxazole derivatives as potent bromodomain ligands” (J Med Chem, 2013)
Activity calls are given as the source filed them. The rule behind the calls is not given here.

Key:
[1] = biological target: Bromodomain-containing protein 4 (Homo sapiens, UniProt O60885); assay: Binding affinity to human BRD4 bromodomain 1 using H4Ac4 peptide by amplified luminescent proximity homogeneous assay
[2] = biological target: CREB-binding protein (Homo sapiens, UniProt Q92793); assay: Binding affinity to CREBBP bromodomain (unknown origin) using H3K56Ac peptide by amplified luminescent proximity homogeneous assay
[3] = tested on: NCI-H1975; assay: Cytotoxicity against human NCI-H1975 cells after 72 hrs by MTS assay; type: functional, cell-based; details: NCI-H1975, 72 h
[4] = tested on: HeLa; assay: Cytotoxicity against human HeLa cells after 24 hrs by WST-1 assay; type: functional, cell-based
[5] = tested on: A549; assay: Cytotoxicity against human A549 cells after 72 hrs by MTS assay; type: functional, cell-based; details: A549, 72 h
[6] = tested on: U2OS; assay: Cytotoxicity against human U2OS cells after 24 hrs by WST-1 assay; type: functional, cell-based
[7] = tested on: NCI-H1975; assay: Cytotoxicity against human NCI-H1975 cells after 10 to 14 days by crystal violet staining based clonogenic survival assay; type: functional, cell-based
[8] = species: Homo sapiens; assay: Selectivity ratio of IC50 for CREBBP bromodomain to IC50 for human BRD4 bromodomain 1 (unknown origin)
In short: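 IC50 ratio, both values from AlphaScreen peptide displacement (protein and peptide 50 nM each, duplicates, sigmoidal fit). BRD4(1) used biotinylated tetra-acetylated H4 peptide (SGRGK(Ac)GGK(Ac)GLGK(Ac)GGAK(Ac)RHRK-biotin); CREBBP used biotinylated H3K56Ac peptide.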

[9] = tested on: MV4-11; assay: Cytotoxicity against human MV4-11 cells after 72 hrs by MTS assay; type: functional, cell-based; details: MV4-11, 72 h

CREB-binding protein, sequence (Q92793 whole entry): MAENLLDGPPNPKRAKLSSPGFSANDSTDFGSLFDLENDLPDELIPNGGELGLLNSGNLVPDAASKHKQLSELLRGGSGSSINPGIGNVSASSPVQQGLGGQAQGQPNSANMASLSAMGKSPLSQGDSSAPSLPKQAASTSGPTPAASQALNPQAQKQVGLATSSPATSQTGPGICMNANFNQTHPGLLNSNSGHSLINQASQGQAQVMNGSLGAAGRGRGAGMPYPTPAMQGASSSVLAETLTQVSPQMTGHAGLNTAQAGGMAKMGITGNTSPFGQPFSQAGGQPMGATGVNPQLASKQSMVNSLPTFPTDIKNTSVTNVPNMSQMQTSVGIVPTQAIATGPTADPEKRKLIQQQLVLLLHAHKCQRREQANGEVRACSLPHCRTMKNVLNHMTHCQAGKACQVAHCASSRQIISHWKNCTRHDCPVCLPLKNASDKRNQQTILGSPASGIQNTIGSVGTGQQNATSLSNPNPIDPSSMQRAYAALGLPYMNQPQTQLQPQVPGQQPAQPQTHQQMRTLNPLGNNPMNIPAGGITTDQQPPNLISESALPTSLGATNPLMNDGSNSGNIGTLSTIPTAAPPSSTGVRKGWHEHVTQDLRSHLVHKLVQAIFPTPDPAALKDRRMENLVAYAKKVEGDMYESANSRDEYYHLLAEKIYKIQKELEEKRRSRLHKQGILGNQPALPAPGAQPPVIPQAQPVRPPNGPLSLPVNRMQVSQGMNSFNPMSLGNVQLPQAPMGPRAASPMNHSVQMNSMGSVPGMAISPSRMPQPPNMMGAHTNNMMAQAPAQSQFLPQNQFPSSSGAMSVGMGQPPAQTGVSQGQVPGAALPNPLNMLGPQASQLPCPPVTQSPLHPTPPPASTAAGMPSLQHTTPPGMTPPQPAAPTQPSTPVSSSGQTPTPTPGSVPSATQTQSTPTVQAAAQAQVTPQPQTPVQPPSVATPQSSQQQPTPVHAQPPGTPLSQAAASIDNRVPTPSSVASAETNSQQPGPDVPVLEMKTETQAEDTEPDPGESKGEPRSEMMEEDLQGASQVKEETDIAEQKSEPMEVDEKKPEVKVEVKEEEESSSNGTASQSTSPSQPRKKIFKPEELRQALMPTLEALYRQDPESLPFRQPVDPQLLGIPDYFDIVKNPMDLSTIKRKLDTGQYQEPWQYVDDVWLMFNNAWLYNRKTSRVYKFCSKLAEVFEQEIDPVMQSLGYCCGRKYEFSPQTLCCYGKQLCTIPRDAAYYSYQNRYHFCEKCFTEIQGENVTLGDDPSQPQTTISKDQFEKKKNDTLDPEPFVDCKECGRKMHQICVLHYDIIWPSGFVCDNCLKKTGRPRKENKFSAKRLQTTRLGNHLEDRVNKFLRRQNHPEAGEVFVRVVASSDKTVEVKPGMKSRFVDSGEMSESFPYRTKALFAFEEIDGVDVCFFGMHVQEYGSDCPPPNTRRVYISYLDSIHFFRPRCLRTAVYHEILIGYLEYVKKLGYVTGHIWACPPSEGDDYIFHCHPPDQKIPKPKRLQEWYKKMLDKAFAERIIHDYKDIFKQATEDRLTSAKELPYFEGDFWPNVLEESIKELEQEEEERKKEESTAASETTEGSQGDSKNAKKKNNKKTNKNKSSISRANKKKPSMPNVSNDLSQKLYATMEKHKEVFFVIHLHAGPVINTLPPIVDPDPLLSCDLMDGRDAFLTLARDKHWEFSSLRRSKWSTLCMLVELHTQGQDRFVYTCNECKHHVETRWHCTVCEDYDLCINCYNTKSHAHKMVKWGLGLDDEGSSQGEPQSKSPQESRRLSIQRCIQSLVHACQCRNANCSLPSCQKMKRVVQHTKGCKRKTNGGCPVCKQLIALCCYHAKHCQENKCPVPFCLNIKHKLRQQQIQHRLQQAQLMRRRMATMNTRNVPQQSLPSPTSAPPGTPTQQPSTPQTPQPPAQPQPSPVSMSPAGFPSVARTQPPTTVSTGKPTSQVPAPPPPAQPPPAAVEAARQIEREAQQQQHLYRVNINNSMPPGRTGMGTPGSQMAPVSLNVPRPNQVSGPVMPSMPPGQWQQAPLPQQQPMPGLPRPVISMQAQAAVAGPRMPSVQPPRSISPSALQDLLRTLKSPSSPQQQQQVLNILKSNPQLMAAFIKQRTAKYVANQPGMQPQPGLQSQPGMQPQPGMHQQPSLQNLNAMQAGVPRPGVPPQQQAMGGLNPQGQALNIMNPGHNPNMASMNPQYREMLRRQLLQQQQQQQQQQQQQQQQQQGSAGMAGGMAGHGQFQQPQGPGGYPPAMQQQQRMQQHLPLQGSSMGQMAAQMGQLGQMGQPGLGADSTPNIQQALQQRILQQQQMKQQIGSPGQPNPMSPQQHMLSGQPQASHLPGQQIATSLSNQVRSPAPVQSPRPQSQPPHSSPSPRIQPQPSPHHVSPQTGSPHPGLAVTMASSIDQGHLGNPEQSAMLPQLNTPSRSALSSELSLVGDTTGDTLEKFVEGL

Row | Structure (SMILES) | IC50 [1] [nM] | IC50 [2] [nM] | IC50 [4] [nM] | IC50 [6] [nM] | further results
1 | Cc1noc(C)c1-c1cc(OCCO)cc(C(O)c2ccccc2)c1 (stereo not given) | 1170 | 2810 |  |  | 
2 | Cc1noc(C)c1-c1cc(O)cc(C(O)c2ccccc2)c1 (racemic) |  |  | > 100000 | > 100000 | IC50 [3]: > 10000 nM; IC50 [5]: > 10000 nM; Activity [7]: Active
3 | CCOc1cc(-c2c(C)noc2C)cc(C(C)O)c1 (stereo not given) |  |  |  |  | Ratio IC50 [8]: 6
4 | COCCOc1cc(-c2c(C)noc2C)cc(C(O)c2ccccc2)c1 (stereo not given) | 1380 | 2070 |  |  | 
5 | CCOc1cc(-c2c(C)noc2C)cc(C(O)c2ccccc2)c1 (stereo not given) | 640 | 4100 |  |  | Ratio IC50 [8]: 6
6 | COc1cc(-c2c(C)noc2C)cc(C(O)c2ccccc2)c1 (stereo not given) | 1360 | 3960 |  |  | 
7 | Cc1noc(C)c1-c1cc(O)cc(C(=O)c2ccccc2)c1 | 544 |  |  |  | 
8 | CC(=O)Oc1cc(-c2c(C)noc2C)cc(C(O)c2ccccc2)c1 (racemic) |  | 2480 | > 100000 | > 100000 | IC50 [3]: > 10000 nM; IC50 [5]: > 10000 nM; Activity [7]: Active
9 | Cc1sc2c(c1C)C(c1ccc(Cl)cc1)=N[C@@H](CC(=O)OC(C)(C)C)c1nnc(C)n1-2 |  |  | > 100000 | > 100000 | IC50 [9]: 242 nM
